Test results taken from ChEMBL document CHEMBL3526089, “Selective mechanism-based inactivation of CYP3A4 by CYP3cide (PF-04981517) and its utility as an in vitro tool for delineating the relative roles of CYP3A4 versus CYP3A5 in the metabolism of drugs” (Drug Metab Dispos, 2012).

Key:
Format in all cases: ADME
CYP2C9 = CYP2C9 (Homo sapiens, UniProt P11712); test: Time dependent inhibition of human CYP2C9 diclofenac 4'-hydroxylase activity assessed as decrease in enzyme activity at 100 uM preincubated for 30 mins by IC25-shift assay; conditions: probe diclofenac (4'-hydroxylation)
Chain of CYP2C9 (P11712 whole entry): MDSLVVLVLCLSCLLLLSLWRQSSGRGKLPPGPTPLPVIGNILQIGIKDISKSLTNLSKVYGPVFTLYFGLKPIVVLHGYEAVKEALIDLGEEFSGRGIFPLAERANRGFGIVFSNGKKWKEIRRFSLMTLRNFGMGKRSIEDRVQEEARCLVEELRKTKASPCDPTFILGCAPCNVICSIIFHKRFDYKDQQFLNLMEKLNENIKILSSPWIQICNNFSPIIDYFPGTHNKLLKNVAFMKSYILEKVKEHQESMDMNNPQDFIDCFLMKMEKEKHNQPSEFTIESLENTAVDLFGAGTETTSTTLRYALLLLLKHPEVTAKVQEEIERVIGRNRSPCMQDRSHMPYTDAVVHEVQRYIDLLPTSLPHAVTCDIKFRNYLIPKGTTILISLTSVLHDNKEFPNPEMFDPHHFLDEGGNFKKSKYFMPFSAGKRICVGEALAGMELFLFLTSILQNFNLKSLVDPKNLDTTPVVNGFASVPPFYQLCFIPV
Method in brief: (§1)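 IC25-shift assay. Pooled HLMs or recombinant CYP3A4/3A5/3A7 were preincubated 30 min at 37°C with CYP3cide, with or without NADPH (1.3 mM) (N=2). Mixture diluted 10-fold into probe substrate (~KM) at 37°C. Metabolites analysed by LC/MS/MS. Readout: % decrease in activity vs control.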

CYP3A [1] = target: T1, CYP3A (Homo sapiens, UniProt P08684+P20815+P24462+Q9HB55); test: Time dependent inhibition of human CYP3A midazolam 1'-hydroxylase activity assessed as decrease in enzyme activity at 1 uM preincubated for 30 mins by IC25-shift assay; conditions: probe midazolam (1'-hydroxylation); method in brief: as §1
CYP3A [2] = target: T1, CYP3A; test: Time dependent inhibition of human CYP3A testosterone 6beta-hydroxylase activity assessed as decrease in enzyme activity at 5 uM preincubated for 30 mins by IC25-shift assay; conditions: probe testosterone (6beta-hydroxylation); method in brief: as §1
Cytochrome P450 3A4 [3] = target: T2, Cytochrome P450 3A4 (Homo sapiens, UniProt P08684); test: Inhibition of midazolam 1'-hydroxylase activity of human recombinant CYP3A4 harboring human P450 oxidoreductase and b5 assessed as decrease in enzyme activity preincubated for 30 mins by LC-MS/MS analysis
T2 sequence (P08684 whole entry): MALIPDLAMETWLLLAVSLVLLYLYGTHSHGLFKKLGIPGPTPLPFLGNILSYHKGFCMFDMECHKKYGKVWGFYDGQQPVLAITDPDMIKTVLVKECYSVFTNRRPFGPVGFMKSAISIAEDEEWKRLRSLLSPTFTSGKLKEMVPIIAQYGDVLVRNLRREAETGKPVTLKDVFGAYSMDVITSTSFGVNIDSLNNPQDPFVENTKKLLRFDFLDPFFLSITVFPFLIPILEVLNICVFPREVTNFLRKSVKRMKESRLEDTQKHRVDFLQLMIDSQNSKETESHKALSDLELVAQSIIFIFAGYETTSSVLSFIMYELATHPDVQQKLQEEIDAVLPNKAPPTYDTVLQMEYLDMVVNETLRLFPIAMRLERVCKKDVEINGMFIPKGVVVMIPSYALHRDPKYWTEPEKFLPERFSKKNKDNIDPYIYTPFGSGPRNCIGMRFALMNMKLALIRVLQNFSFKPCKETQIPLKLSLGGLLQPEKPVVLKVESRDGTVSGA
Method in brief: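 Recombinant CYP3A4 with POR and cytochrome b5 was preincubated with inhibitor at 0.050 µM, with or without NADPH (1.3 mM), for 30 min at 37°C (N=2). The mixture was then diluted 10-fold into the probe substrate (about KM) at 37°C and analysed for metabolite. Results are percent decrease in activity versus control.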

Cytochrome P450 1A2 = Cytochrome P450 1A2 (Homo sapiens, UniProt P05177); test: Reversible inhibition of human CYP1A2 phenacetin O-deethylase activity
Chain of Cytochrome P450 1A2 (P05177 whole entry, canonical isoform): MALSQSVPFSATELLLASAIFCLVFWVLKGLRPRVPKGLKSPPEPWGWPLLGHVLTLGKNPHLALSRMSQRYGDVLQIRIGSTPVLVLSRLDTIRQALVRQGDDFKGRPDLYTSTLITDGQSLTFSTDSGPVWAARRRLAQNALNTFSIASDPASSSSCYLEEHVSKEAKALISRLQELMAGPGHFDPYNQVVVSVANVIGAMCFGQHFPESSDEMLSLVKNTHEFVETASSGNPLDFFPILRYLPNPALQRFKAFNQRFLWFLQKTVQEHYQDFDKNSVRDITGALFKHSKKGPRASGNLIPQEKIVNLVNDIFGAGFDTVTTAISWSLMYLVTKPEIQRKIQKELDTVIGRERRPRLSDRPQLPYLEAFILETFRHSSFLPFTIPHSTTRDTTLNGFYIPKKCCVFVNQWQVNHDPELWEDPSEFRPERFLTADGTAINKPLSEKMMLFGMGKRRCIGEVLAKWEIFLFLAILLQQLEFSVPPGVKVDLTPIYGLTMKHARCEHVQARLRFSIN
Method in brief: (§2)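 Reversible IC50 with pooled HLM or recombinant CYP3A7 (with POR and b5), protein 0.010–0.10 mg/ml depending on isoform. Probe substrate at its experimentally derived KM. Metabolite formation measured by LC/MS/MS. IC50 determinations run in duplicate.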

Cytochrome P450 2B6 = Cytochrome P450 2B6 (Homo sapiens, UniProt P20813); test: Reversible inhibition of human CYP2B6 bupropion hydroxylase activity; method in brief: as §2
Chain of Cytochrome P450 2B6 (P20813 whole entry): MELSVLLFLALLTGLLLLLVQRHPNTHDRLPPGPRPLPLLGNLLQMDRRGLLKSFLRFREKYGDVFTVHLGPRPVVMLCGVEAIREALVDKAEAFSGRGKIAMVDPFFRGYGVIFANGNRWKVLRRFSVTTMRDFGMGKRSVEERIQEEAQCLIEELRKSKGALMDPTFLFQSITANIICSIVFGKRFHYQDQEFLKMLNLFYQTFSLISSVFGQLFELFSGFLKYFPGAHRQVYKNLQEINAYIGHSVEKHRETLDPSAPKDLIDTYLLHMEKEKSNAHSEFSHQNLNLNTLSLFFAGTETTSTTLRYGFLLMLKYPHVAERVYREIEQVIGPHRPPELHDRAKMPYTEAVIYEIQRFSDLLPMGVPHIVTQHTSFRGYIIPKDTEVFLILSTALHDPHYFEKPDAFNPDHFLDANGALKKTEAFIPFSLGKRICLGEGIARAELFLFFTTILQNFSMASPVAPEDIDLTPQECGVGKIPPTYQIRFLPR

Cytochrome P450 2C8 = Cytochrome P450 2C8 (Homo sapiens, UniProt P10632); test: Reversible inhibition of human CYP2C8 paclitaxel 6alpha-hydroxylase activity; method in brief: as §2
Chain of Cytochrome P450 2C8 (P10632 whole entry): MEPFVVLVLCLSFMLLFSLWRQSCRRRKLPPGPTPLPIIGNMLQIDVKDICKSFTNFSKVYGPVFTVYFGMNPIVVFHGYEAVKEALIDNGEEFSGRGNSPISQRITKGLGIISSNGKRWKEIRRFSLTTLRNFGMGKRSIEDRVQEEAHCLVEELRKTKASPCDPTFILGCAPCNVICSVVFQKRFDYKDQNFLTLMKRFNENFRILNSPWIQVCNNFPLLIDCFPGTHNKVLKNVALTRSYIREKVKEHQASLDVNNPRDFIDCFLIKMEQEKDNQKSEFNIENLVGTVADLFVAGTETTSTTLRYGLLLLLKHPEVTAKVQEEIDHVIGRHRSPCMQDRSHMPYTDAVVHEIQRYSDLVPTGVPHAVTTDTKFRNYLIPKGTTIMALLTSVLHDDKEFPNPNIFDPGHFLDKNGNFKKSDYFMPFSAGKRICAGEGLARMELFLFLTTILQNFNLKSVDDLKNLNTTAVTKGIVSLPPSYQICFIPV

Cytochrome P450 2C9 = Cytochrome P450 2C9 (Homo sapiens, UniProt P11712); test: Reversible inhibition of human CYP2C9 diclofenac 4'-hydroxylase activity; method in brief: as §2
Chain of Cytochrome P450 2C9 (P11712 whole entry): as the sequence (P11712 whole entry) above

Cytochrome P450 2C19 = Cytochrome P450 2C19 (Homo sapiens, UniProt P33261); test: Reversible inhibition of human CYP2C19 S-mephenytoin 4'-hydroxylase activity; method in brief: as §2
Chain of Cytochrome P450 2C19 (P33261 whole entry): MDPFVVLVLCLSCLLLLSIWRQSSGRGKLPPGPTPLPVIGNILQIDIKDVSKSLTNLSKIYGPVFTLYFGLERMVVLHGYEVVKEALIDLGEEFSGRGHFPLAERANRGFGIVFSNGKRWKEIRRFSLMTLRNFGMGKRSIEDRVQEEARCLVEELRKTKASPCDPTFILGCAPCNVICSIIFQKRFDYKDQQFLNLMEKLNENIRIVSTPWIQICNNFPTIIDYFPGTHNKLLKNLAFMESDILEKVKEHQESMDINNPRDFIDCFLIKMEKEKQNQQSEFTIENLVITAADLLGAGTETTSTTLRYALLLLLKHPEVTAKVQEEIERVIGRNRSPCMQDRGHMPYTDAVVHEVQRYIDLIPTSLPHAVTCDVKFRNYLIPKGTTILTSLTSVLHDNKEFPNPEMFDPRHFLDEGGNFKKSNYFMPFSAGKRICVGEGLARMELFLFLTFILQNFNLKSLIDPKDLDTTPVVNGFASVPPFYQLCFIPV

CYP3A [4] = target: T1, CYP3A; test: Reversible inhibition of human CYP3A felodipine oxidase activity; conditions: probe felodipine (oxidation); method in brief: as §2
CYP3A [5] = target: T1, CYP3A; test: Reversible inhibition of human CYP3A midazolam 1'-hydroxylase activity; conditions: probe midazolam (1'-hydroxylation); method in brief: as §2
CYP1A2 = CYP1A2 (Homo sapiens, UniProt P05177); test: Time dependent inhibition of human CYP1A2 phenacetin O-deethylase activity assessed as decrease in enzyme activity at 100 uM preincubated for 30 mins by IC25-shift assay; conditions: probe phenacetin (O-deethylation); method in brief: as §1
Chain of CYP1A2 (P05177 whole entry): as the sequence (P05177 whole entry, canonical isoform) above

CYP2B6 = CYP2B6 (Homo sapiens, UniProt P20813); test: Time dependent inhibition of human CYP2B6 bupropion hydroxylase activity assessed as decrease in enzyme activity at 100 uM preincubated for 30 mins by IC25-shift assay; conditions: probe bupropion (hydroxylation); method in brief: as §1
Chain of CYP2B6 (P20813 whole entry): as the sequence (P20813 whole entry) above

Cytochrome P450 3A4 [6] = target: T2, Cytochrome P450 3A4; test: Inhibition of testosterone 6beta-hydroxylase activity of human recombinant CYP3A4 in presence of human P450 oxidoreductase and b5 assessed as decrease in enzyme activity preincubated for 30 mins by LC-MS/MS analysis
Cytochrome P450 3A5 [7] = target: T3, Cytochrome P450 3A5 (Homo sapiens, UniProt P20815); test: Inhibition of midazolam 1'-hydroxylase activity of human recombinant CYP3A5 harboring human P450 oxidoreductase and b5 assessed as decrease in enzyme activity preincubated for 30 mins by LC-MS/MS analysis
T3 sequence (P20815 whole entry): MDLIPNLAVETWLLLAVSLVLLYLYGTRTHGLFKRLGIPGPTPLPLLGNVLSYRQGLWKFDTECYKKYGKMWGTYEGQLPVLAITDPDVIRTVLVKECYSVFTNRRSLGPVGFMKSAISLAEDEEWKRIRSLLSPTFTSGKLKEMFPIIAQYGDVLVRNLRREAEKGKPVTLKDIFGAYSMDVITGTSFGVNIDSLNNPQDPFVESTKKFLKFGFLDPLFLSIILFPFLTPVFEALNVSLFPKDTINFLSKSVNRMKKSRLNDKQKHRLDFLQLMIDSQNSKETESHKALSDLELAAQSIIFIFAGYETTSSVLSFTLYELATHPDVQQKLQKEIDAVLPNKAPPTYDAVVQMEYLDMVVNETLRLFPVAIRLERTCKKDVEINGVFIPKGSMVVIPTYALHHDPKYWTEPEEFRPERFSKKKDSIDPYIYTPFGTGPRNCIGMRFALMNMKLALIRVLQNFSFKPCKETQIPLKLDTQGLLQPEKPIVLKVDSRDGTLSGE
Method in brief: (§3)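 rCYP3A5 with POR and b5 (0.010 mg/ml for midazolam, 0.020 mg/ml for testosterone) preincubated 30 min at 37°C with 2 µM inhibitor, ±NADPH (1.3 mM), N=2. Mixture then diluted 10-fold into probe substrate at ~KM at 37°C. Activity expressed as percent of control remaining, reported as decrease in activity.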

Cytochrome P450 3A5 [8] = target: T3, Cytochrome P450 3A5; test: Inhibition of testosterone 6beta-hydroxylase activity of human recombinant CYP3A5 in presence of human P450 oxidoreductase and b5 assessed as decrease in enzyme activity preincubated for 30 mins by LC-MS/MS analysis; method in brief: as §3
Cytochrome P450 3A4 [9] = target: T2, Cytochrome P450 3A4; test: Drug metabolism assessed as human recombinant CYP3A4 in presence of human P450 oxidoreductase and b5-mediated (4-(1-methyl-4-((S)-3-(piperidin-1-yl)pyrrolidin-1-yl)-1H-pyrazolo[3,4-d]pyrimidin-3-yl)-5-p-tolyl-1H-pyrazol-1-yl)methanol formation at 10 uM by HPLC-MS analysis in presence of NADPH; conditions: recombinant enzyme
Method in brief: (§4)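 Recombinant CYP3A4 or CYP3A5 (50 pmol/ml final) added, without preincubation, to 10 µM CYP3cide with NADPH (final 1 mM) in 100 mM phosphate pH 7.4. Trapping incubations also held 200 µM KCN or 5 mM GSH (final). Incubated 1 h at 37°C, quenched with acetonitrile, dried, reconstituted. Metabolites analysed by LC/Orbitrap ESI-MS.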

Cytochrome P450 3A5 [10] = target: T3, Cytochrome P450 3A5; test: Drug metabolism assessed as human recombinant CYP3A5 in presence of human P450 oxidoreductase and b5-mediated (4-(1-methyl-4-((S)-3-(piperidin-1-yl)pyrrolidin-1-yl)-1H-pyrazolo[3,4-d]pyrimidin-3-yl)-5-p-tolyl-1H-pyrazol-1-yl)methanol formation at 10 uM by HPLC-MS analysis in presence of NADPH; conditions: recombinant enzyme; method in brief: as §4
CYP3A5*3/*3 = test: Inhibition of CYP3A5*3/*3 in human liver microsomes assessed as midazolam 1'-hydroxylase activity at 0.56 uM after 10 mins; conditions: liver microsomes (CYP3A5*3/*3 genotype), probe midazolam (1'-hydroxylation)
Method in brief: (§5)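 Genotyped individual HLMs (0.1 mg/ml) preincubated at 37°C with CYP3cide (0–1.3 μM; 10 min in the two-donor study, 5 min in the 30-donor study), with or without 1.3 mM NADPH (N=3). Mixture diluted 20-fold into 23 μM midazolam for 6 min. 1'-OH-midazolam measured. Readout: % of vehicle/no-NADPH control activity.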

[11] = Inhibition of CYP3A5*3/*3 in 5 mg/ml of human liver microsomes assessed as midazolam 1'-hydroxylase activity at <2.5 uM after 10 mins
[12] = Inhibition of CYP3A5*3/*3 in 5 mg/ml of human liver microsomes assessed as midazolam 1'-hydroxylase activity at 13 uM after 10 mins
[13] = Fraction unbound in human liver microsomes at 0.8 mg/ml
CYP3A5*1/*1 = test: Time dependent inhibition of CYP3A5*1/*1 in human liver microsomes assessed as midazolam 1'-hydroxylase activity at 0.56 uM after 10 mins by dilution method; conditions: liver microsomes (CYP3A5*1/*1 genotype), probe midazolam (1'-hydroxylation); method in brief: as §5

inhibition at 30 min, 100 µM (CYP2C9): 5.4%
inhibition at 30 min, 1 µM (CYP3A [1]): 47%
inhibition at 30 min, 5 µM (CYP3A [2]): 53%
Ki (Cytochrome P450 3A4 [3]): 120 nM
IC50 (Cytochrome P450 1A2): 43000 nM
IC50 (Cytochrome P450 2B6): 88000 nM
IC50 (Cytochrome P450 2C8): 78000 nM
IC50 (Cytochrome P450 2C9): > 100000 nM
IC50 (Cytochrome P450 2C19): 77000 nM
IC50 (CYP3A [4]): 160 nM
IC50 (CYP3A [5]): 330 nM
inhibition at 30 min, 100 µM (CYP1A2): 17%
inhibition at 30 min, 100 µM (CYP2B6): 2.4%
Ki (Cytochrome P450 3A4 [6]): 170 nM
Ki (Cytochrome P450 3A5 [7]): 2000 nM
Ki (Cytochrome P450 3A5 [8]): 1200 nM
Drug metabolism (Cytochrome P450 3A4 [9]): metabolite_detected
Drug metabolism (Cytochrome P450 3A5 [10]): metabolite_detected
inhibition at 10 min, 0.56 µM (CYP3A5*3/*3): > 85%
inhibition (INH) [11]: Not Active
inhibition (INH) [12]: Active
fraction unbound [13]: 0.56
inhibition at 10 min, 0.56 µM (CYP3A5*1/*1): 0.4%
SMILES: Cc1ccc(-c2c(-c3nn(C)c4ncnc(N5CC[C@H](N6CCCCC6)C5)c34)cnn2C)cc1
